# Laboratory results taken from ChEMBL document CHEMBL3407380, “Structure-based design of phthalimide derivatives as potential cyclooxygenase-2 (COX-2) inhibitors: anti-inflammatory and analgesic activities” (Eur J Med Chem, 2015).
# Key:
# Mus musculus = experiment: Analgesic activity in ip dosed albino Swiss mouse assessed as licking or blowing latency time measured 60 mins post dose by hot plate method; type: functional; conditions: 1 h
# Rattus norvegicus = experiment: Antiinflammatory activity in ip dosed Sprague-Dawley rat assessed as inhibition of carrageenan-induced paw edema measured 2 hrs post dose by displacement plethysmometer analysis; type: functional
# [1] = biological target: T1, Prostaglandin G/H synthase 1 (Ovis aries, UniProt P05979); experiment: Inhibition of ovine COX1 assessed as inhibition of PGF2alpha production from PGH2 preincubated for 5 mins before arachidonic acid addition measured after 2 mins by enzyme immunoassay
# T1 sequence (P05979 whole entry): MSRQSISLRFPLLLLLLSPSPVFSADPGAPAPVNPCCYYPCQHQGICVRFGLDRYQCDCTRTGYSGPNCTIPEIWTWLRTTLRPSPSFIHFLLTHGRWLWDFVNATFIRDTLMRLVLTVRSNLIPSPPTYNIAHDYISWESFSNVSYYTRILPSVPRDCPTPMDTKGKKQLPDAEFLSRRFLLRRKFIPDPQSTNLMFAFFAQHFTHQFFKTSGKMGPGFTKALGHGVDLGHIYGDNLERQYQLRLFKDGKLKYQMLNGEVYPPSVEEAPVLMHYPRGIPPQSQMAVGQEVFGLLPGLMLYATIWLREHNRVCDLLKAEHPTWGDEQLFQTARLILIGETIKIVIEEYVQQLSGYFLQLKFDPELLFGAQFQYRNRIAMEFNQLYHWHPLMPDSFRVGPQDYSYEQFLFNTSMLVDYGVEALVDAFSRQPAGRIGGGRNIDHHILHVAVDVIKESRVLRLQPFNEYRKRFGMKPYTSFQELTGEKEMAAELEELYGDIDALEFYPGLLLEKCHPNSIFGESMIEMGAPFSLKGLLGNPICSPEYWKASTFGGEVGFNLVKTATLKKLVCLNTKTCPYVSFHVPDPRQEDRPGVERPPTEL
# Outline: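 Ovine COX-1 from a COX-1/COX-2 inhibitor screening kit, in 0.1 M Tris-HCl pH 8.0. Enzyme was incubated with inhibitor for 5 min at 37 °C. Arachidonic acid (100 µM solution) was then added, and the reaction was stopped with 1 M HCl after 2 min. Prostaglandins were quantified by competitive acetylcholinesterase-tracer EIA read at 410 nm.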
SMILES,ED50 (Mus musculus),ED50 (Rattus norvegicus),IC50 [1]
COc1ccc(CN2C(=O)c3cccc4cccc(c34)C2=O)cc1,119 mg/kg,129 mg/kg,> 100 µM
COc1ccc(CN2C(=O)c3ccccc3C2=O)cc1,107 mg/kg,162 mg/kg,110 µM
COc1cc(CN2C(=O)CCC2=O)cc(OC)c1OC,95 mg/kg,180 mg/kg,> 100 µM
COc1ccc(CN2C(=O)CCC2=O)cc1,–,–,> 100 µM
O=C1CCC(=O)N1Cc1ccc(F)cc1,–,–,> 100 µM
COc1cc(CN2C(=O)C3CC=CCC3C2=O)cc(OC)c1OC (configuration not stated),125 mg/kg,171 mg/kg,> 100 µM
COc1ccc(CN2C(=O)C3CC=CCC3C2=O)cc1 (configuration not stated),–,–,> 100 µM
O=C1C2CC=CCC2C(=O)N1Cc1ccc(F)cc1 (configuration not stated),–,–,> 100 µM
COc1cc(CN2C(=O)c3ccccc3C2=O)cc(OC)c1OC,110 mg/kg,149 mg/kg,> 100 µM
O=C1c2ccccc2C(=O)N1Cc1ccc(F)cc1,90 mg/kg,170 mg/kg,116 µM
COc1cc(CN2C(=O)c3ccc(C)cc3C2=O)cc(OC)c1OC,–,130 mg/kg,> 100 µM
COc1ccc(CN2C(=O)c3ccc(C)cc3C2=O)cc1,80.5 mg/kg,153 mg/kg,> 100 µM
Cc1ccc2c(c1)C(=O)N(Cc1ccc(F)cc1)C2=O,97 mg/kg,172 mg/kg,> 100 µM
COc1cc(CN2C(=O)c3ccc(C(C)(C)C)cc3C2=O)cc(OC)c1OC,79.3 mg/kg,147 mg/kg,> 100 µM
COc1ccc(CN2C(=O)c3ccc(C(C)(C)C)cc3C2=O)cc1,96.1 mg/kg,137 mg/kg,> 100 µM
CC(C)(C)c1ccc2c(c1)C(=O)N(Cc1ccc(F)cc1)C2=O,–,–,> 100 µM

SMILES,ED50 (Mus musculus),ED50 (Rattus norvegicus),IC50 [1]
COc1cc(CN2C(=O)c3ccc([N+](=O)[O-])cc3C2=O)cc(OC)c1OC,27.6 mg/kg,54 mg/kg,120 µM
COc1ccc(CN2C(=O)c3ccc([N+](=O)[O-])cc3C2=O)cc1,17 mg/kg,68 mg/kg,119 µM
O=C1c2ccc([N+](=O)[O-])cc2C(=O)N1Cc1ccc(F)cc1,35 mg/kg,127 mg/kg,> 100 µM
COc1cc(CN2C(=O)c3cc(Cl)c(Cl)cc3C2=O)cc(OC)c1OC,57.4 mg/kg,67 mg/kg,120 µM
COc1ccc(CN2C(=O)c3cc(Cl)c(Cl)cc3C2=O)cc1,51.2 mg/kg,75 mg/kg,131 µM
O=C1c2cc(Cl)c(Cl)cc2C(=O)N1Cc1ccc(F)cc1,–,–,> 100 µM
COc1cc(CN2C(=O)c3c(Cl)c(Cl)c(Cl)c(Cl)c3C2=O)cc(OC)c1OC,54.7 mg/kg,144 mg/kg,> 100 µM
COc1ccc(CN2C(=O)c3c(Cl)c(Cl)c(Cl)c(Cl)c3C2=O)cc1,52.9 mg/kg,103 mg/kg,> 100 µM
O=C1c2c(Cl)c(Cl)c(Cl)c(Cl)c2C(=O)N1Cc1ccc(F)cc1,–,–,> 100 µM
COc1cc(CN2C(=O)c3nccnc3C2=O)cc(OC)c1OC,40.5 mg/kg,119 mg/kg,> 100 µM
O=C1c2nccnc2C(=O)N1Cc1ccc(F)cc1,–,–,> 100 µM
COc1cc(CN2C(=O)c3cccc4cccc(c34)C2=O)cc(OC)c1OC,88 mg/kg,115 mg/kg,> 100 µM
O=C1c2cccc3cccc(c23)C(=O)N1Cc1ccc(F)cc1,–,–,> 100 µM
COc1ccc(CN2C(=O)c3nccnc3C2=O)cc1,106 mg/kg,159 mg/kg,117 µM
Cc1ccc(-c2cc(C(F)(F)F)nn2-c2ccc(S(N)(=O)=O)cc2)cc1 [CELECOXIB],71 mg/kg,–,–
